Calls of active or inactive are those of the source. The rule behind the calls is not given here. Square brackets hold non-standard residues; d marks the D form. Peptide text beside a SMILES is read from it. * marks the point of attachment. Bpa = N[C@@H](Cc1ccc(C(=O)c2ccccc2)cc1)C(=O)O; Palmitoyl = CCCCCCCCCCCCCCCC(=O)*
Legend:
MCF7 = test: Growth inhibition of breast cancer MCF7 cells after 48 hrs by MTT assay; type: functional, cell-based; settings: Homo sapiens
Method in brief: (§1)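 Cells seeded at 200-400 per well in DMEM with 10% FBS and left to attach for 24 h. The next day, inhibitor in medium at 2× was added in an equal volume, and cells were incubated 48 h in a CO2 incubator. Reference plates were read at time of addition for T0 density. MTT staining was read as absorbance at 544 nm and compared with untreated control cells.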

SK-MEL-2 = test: Growth inhibition of SK-Mel2 melanoma cells after 48 hrs by MTT assay; type: functional, cell-based, Homo sapiens; settings: Homo sapiens, SK-MEL-2, 48 h; method in brief: as §1

Molecule | IC50 (SK-MEL-2) [nM] | Activity (MCF7)
CCCCCCCCCCCCCCCC(=O)N[C@H](C(=O)N[C@@H](Cc1ccccc1)C(=O)N[C@H](C(=O)N[C@@H](C)C(=O)N[C@@H](CC(=O)O)C(=O)N[C@@H](Cc1c[nH]c2ccccc12)C(=O)N[C@@H](CCCNC(=N)N)C(=O)N[C@@H](CC(N)=O)C(=O)N[C@@H](CO)C(=O)N[C@@H](CC(N)=O)C(=O)N[C@@H](CCCNC(=N)N)C(=O)N[C@@H](Cc1ccc(O)cc1)C(=O)O)C(C)C)[C@@H](C)O (Palmitoyl-TFVADWRNSNRY-OH) |  | Active
CCCCCCCCCCCCCCCC(=O)N[C@@H](CC(C)C)C(=O)N[C@H](C(=O)N[C@@H](Cc1ccc(O)cc1)C(=O)N[C@@H](C)C(=O)N[C@@H](Cc1c[nH]c2ccccc12)C(=O)N[C@@H](Cc1cnc[nH]1)C(=O)N[C@H](C(=O)N[C@@H](CO)C(=O)N[C@@H](Cc1ccccc1)C(=O)N[C@@H](CCCCN)C(=O)N[C@@H](C)C(=O)N[C@@H](CC(C)C)C(=O)NCC(=O)N[C@H](C(=O)N[C@H](C(=O)N[C@@H](Cc1ccc(O)cc1)C(=O)N[C@@H](CCC(N)=O)C(=O)N1CCC[C@H]1C(=O)N[C@@H](CC(C)C)C(=O)N[C@@H](CO)C(=O)NCC(=O)N[C@@H](CCCCN)C(=O)N[C@@H](Cc1ccc(O)cc1)C(=O)N[C@@H](CO)C(=O)N[C@@H](Cc1ccc(O)cc1)C(=O)O)[C@@H](C)O)[C@@H](C)O)[C@@H](C)O)[C@@H](C)O (Palmitoyl-LTYAWHTSFKALGTTYQPLSGKYSY-OH) | 450 | Active
CCCCCCCCCCCCCCCC(=O)N[C@@H](CC(C)C)C(=O)N[C@@H](Cc1ccccc1)C(=O)N[C@@H](CO)C(=O)N[C@H](C(=O)N[C@@H](CCCCN)C(=O)N[C@@H](CO)C(=O)N[C@@H](CC(N)=O)C(=O)N[C@@H](Cc1c[nH]cn1)C(=O)N1CCC[C@H]1C(=O)NCC(=O)N[C@@H](CC(C)C)C(=O)N[C@@H](CC(C)C)C(=O)N[C@@H](CO)C(=O)N[C@@H](CCC(=O)O)C(=O)N[C@@H](CCCCN)C(=O)N[C@@H](C)C(=O)N[C@@H](C)C(=O)N[C@@H](CO)C(=O)N[C@@H](CCCCN)C(=O)N[C@H](C(=O)N[C@@H](CC(N)=O)C(=O)N[C@@H](CCC(=O)O)C(=O)N[C@H](C(=O)N[C@@H](CCSC)C(=O)N[C@@H](CC(C)C)C(=O)N[C@@H](CCCNC(=N)N)C(=O)O)[C@@H](C)O)[C@@H](C)CC)[C@@H](C)CC (Palmitoyl-LFSIKSNHPGLLSEKAASKINETMLR-OH) | 1500 | 
CCCCCCCCCCCCCCCC(=O)N[C@@H](CC(C)C)C(=O)N[C@H](C(=O)N[C@@H](Cc1ccc(O)cc1)C(=O)N[C@@H](C)C(=O)N[C@@H](Cc1c[nH]c2ccccc12)C(=O)N[C@@H](Cc1cnc[nH]1)C(=O)N[C@H](C(=O)N[C@@H](CO)C(=O)N[C@@H](Cc1ccccc1)C(=O)N[C@@H](CCCCN)C(=O)N[C@@H](C)C(=O)N[C@@H](CC(C)C)C(=O)NCC(=O)N[C@H](C(=O)N[C@H](C(=O)N[C@@H](Cc1ccc(O)cc1)C(=O)N[C@@H](CCC(N)=O)C(=O)N1CCC[C@H]1C(=O)O)[C@@H](C)O)[C@@H](C)O)[C@@H](C)O)[C@@H](C)O (Palmitoyl-LTYAWHTSFKALGTTYQP-OH) | 300 | 
CCCCCCCCCCCCCCCC(=O)N[C@H](C(=O)N[C@@H](Cc1ccc(O)cc1)C(=O)N[C@@H](C)C(=O)N[C@@H](Cc1c[nH]c2ccccc12)C(=O)N[C@@H](Cc1cnc[nH]1)C(=O)N[C@H](C(=O)N[C@@H](CO)C(=O)N[C@@H](Cc1ccccc1)C(=O)N[C@@H](CCCCN)C(=O)N[C@@H](C)C(=O)N[C@@H](CC(C)C)C(=O)O)[C@@H](C)O)[C@@H](C)O (Palmitoyl-TYAWHTSFKAL-OH) | 700 | 
CCCCCCCCCCCCCCCC(=O)N[C@@H](CC(C)C)C(=O)N[C@H](C(=O)N[C@@H](Cc1ccc(O)cc1)C(=O)N[C@@H](C)C(=O)N[C@@H](Cc1ccc(C(=O)c2ccccc2)cc1)C(=O)N[C@@H](Cc1cnc[nH]1)C(=O)N[C@H](C(=O)N[C@@H](CO)C(=O)N[C@@H](Cc1ccccc1)C(=O)N[C@@H](CCCCN)C(=O)N[C@@H](C)C(=O)N[C@@H](CC(C)C)C(=O)O)[C@@H](C)O)[C@@H](C)O (Palmitoyl-LTYA[Bpa]HTSFKAL-OH) | 100 | 
CCCCCCCCCCCCCCCC(=O)N[C@@H](CC(C)C)C(=O)N[C@H](C(=O)N[C@@H](Cc1ccc(O)cc1)C(=O)N[C@@H](C)C(=O)N[C@@H](Cc1c[nH]c2ccccc12)C(=O)N[C@@H](Cc1cnc[nH]1)C(=O)N[C@H](C(=O)N[C@@H](CO)C(=O)N[C@@H](Cc1ccccc1)C(=O)N[C@@H](CCCCN)C(=O)N[C@@H](C)C(=O)N[C@@H](CC(C)C)C(=O)O)[C@@H](C)O)[C@@H](C)O (Palmitoyl-LTYAWHTSFKAL-OH) | 80 | 
CCCCCCCCCCCCCCCC(=O)N[C@@H](CC(C)C)C(=O)N[C@H](C(=O)N[C@@H](Cc1ccc(O)cc1)C(=O)N[C@@H](C)C(=O)N[C@@H](Cc1c[nH]c2ccccc12)C(=O)N[C@@H](Cc1cnc[nH]1)C(=O)N[C@H](C(=O)N[C@@H](CO)C(=O)N[C@@H](Cc1ccccc1)C(=O)N[C@@H](CCCCN)C(=O)N[C@@H](C)C(=O)O)[C@@H](C)O)[C@@H](C)O (Palmitoyl-LTYAWHTSFKA-OH) | 90 | 
CCCCCCCCCCCCCCCC(=O)NCCCC[C@H](NC(=O)[C@H](CCCNC(=N)N)NC(=O)[C@H](CC(C)C)NC(=O)[C@H](CCSC)NC(=O)[C@@H](NC(=O)[C@H](CCC(=O)O)NC(=O)[C@H](CC(N)=O)NC(=O)[C@@H](NC(=O)[C@H](CCCCN)NC(=O)[C@H](CO)NC(=O)[C@H](C)NC(=O)[C@H](C)NC(=O)[C@H](CCCCN)NC(=O)[C@H](CCC(=O)O)NC(=O)[C@H](CO)NC(=O)[C@H](CC(C)C)NC(=O)[C@H](CC(C)C)NC(C)=O)[C@@H](C)CC)[C@@H](C)O)C(=O)O (stereo in doubt; form 2) | 1330 | 
Ac-LTYAWHTSFKAL-OH | > 10000 | 
CCCCCCCCCCCCCCCC(=O)N[C@@H](CC(C)C)C(=O)N[C@H](C(=O)N[C@@H](Cc1ccc(O)cc1)C(=O)N[C@@H](C)C(=O)N[C@@H](Cc1ccc(C(=O)c2ccccc2)cc1)C(=O)N[C@@H](Cc1cnc[nH]1)C(=O)N[C@H](C(=O)N[C@@H](CO)C(=O)N[C@@H](Cc1ccccc1)C(=O)N[C@@H](CCCCN)C(=O)N[C@@H](C)C(=O)N[C@@H](CC(C)C)C(=O)N[C@H](CCSC(=O)CCCC[C@@H]1SC[C@@H]2NC(=O)N[C@@H]21)C(=O)O)[C@@H](C)O)[C@@H](C)O | > 15000 | 

The next lines start with results.

IC50 (SK-MEL-2) [nM] | Molecule | Activity (MCF7)
640 | CCCCCCCCCCCCCCCC(=O)N[C@@H](CCCNC(=N)N)C(=O)NCC(=O)N[C@H](C(=O)N[C@@H](CCSC)C(=O)N[C@H](C(=O)N[C@@H](CC(C)C)C(=O)N[C@@H](Cc1ccccc1)C(=O)N[C@@H](CO)C(=O)N[C@H](C(=O)N[C@@H](CCCCN)C(=O)N[C@@H](CO)C(=O)N[C@@H](CC(N)=O)C(=O)N[C@@H](Cc1c[nH]cn1)C(=O)N1CCC[C@H]1C(=O)NCC(=O)N[C@@H](CC(C)C)C(=O)N[C@@H](CC(C)C)C(=O)N[C@@H](CO)C(=O)N[C@@H](CCC(=O)O)C(=O)N[C@@H](CCCCN)C(=O)N[C@@H](C)C(=O)N[C@@H](C)C(=O)N[C@@H](CO)C(=O)N[C@@H](CCCCN)C(=O)N[C@H](C(=O)N[C@@H](CC(N)=O)C(=O)N[C@@H](CCC(=O)O)C(=O)N[C@H](C(=O)N[C@@H](CCSC)C(=O)N[C@@H](CC(C)C)C(=O)O)[C@@H](C)O)[C@@H](C)CC)[C@@H](C)CC)[C@@H](C)O)C(C)C (Palmitoyl-RGVMTLFSIKSNHPGLLSEKAASKINETML-OH) | Active
1400 | CCCCCCCCCCCCCCCC(=O)N[C@@H](CC(C)C)C(=O)N[C@H](C(=O)N[C@@H](Cc1ccc(O)cc1)C(=O)N[C@@H](C)C(=O)N[C@@H](Cc1c[nH]c2ccccc12)C(=O)N[C@@H](Cc1cnc[nH]1)C(=O)N[C@H](C(=O)N[C@@H](CO)C(=O)N[C@@H](Cc1ccccc1)C(=O)N[C@@H](CCCCN)C(=O)N[C@@H](C)C(=O)N[C@@H](CC(C)C)C(=O)NCC(=O)N[C@H](C(=O)N[C@H](C(=O)N[C@@H](Cc1ccc(O)cc1)C(=O)N[C@@H](CCC(N)=O)C(=O)N1CCC[C@H]1C(=O)N[C@@H](CC(C)C)C(=O)N[C@@H](CO)C(=O)NCC(=O)O)[C@@H](C)O)[C@@H](C)O)[C@@H](C)O)[C@@H](C)O (Palmitoyl-LTYAWHTSFKALGTTYQPLSG-OH) | 
950 | CCCCCCCCCCCCCCCC(=O)NCCCC[C@H](NC(=O)[C@H](CCCNC(=N)N)NC(=O)[C@H](CC(C)C)NC(=O)[C@H](CCSC)NC(=O)[C@@H](NC(=O)[C@H](CCC(=O)O)NC(=O)[C@H](CC(N)=O)NC(=O)[C@@H](NC(=O)[C@H](CCCCN)NC(=O)[C@H](CO)NC(=O)[C@H](C)NC(=O)[C@H](C)NC(=O)[C@H](CCCCN)NC(=O)[C@H](CCC(=O)O)NC(=O)[C@H](CO)NC(=O)[C@H](CC(C)C)NC(=O)[C@H](CC(C)C)NC(=O)CNC(=O)[C@@H]1CCCN1C(=O)[C@H](Cc1c[nH]cn1)NC(=O)[C@H](CC(N)=O)NC(=O)[C@H](CO)NC(=O)[C@H](CCCCN)NC(=O)[C@@H](NC(=O)[C@H](CO)NC(=O)[C@H](Cc1ccccc1)NC(=O)[C@H](CC(C)C)NC(C)=O)[C@@H](C)CC)[C@@H](C)CC)[C@@H](C)O)C(=O)O (Ac-LFSIKSNHPGLLSEKAASKINETMLRK(Palmitoyl)-OH) | 
> 5000 | H-WFVVLTYAWHTSFKAL-OH | 
2700 | CCCCCCCCCCCCCCCC(=O)NCCCC[C@H](NC(=O)[C@H](Cc1ccc(O)cc1)NC(=O)[C@H](CO)NC(=O)[C@@H](NC(=O)[C@H](CCCCN)NC(=O)CNC(=O)[C@H](CO)NC(=O)[C@H](CC(C)C)NC(=O)[C@@H]1CCCN1C(=O)[C@H](CCC(N)=O)NC(=O)[C@H](Cc1ccc(O)cc1)NC(=O)[C@@H](NC(=O)[C@@H](NC(=O)CNC(C)=O)[C@@H](C)O)[C@@H](C)O)[C@@H](C)O)C(=O)O (Ac-GTTYQPLSGKTSYK(Palmitoyl)-OH) | 
60 | CCCCCCCCCCCCCCCC(=O)N[C@@H](CC(C)C)C(=O)N[C@H](C(=O)N[C@@H](Cc1ccc(O)cc1)C(=O)N[C@@H](C)C(=O)N[C@@H](Cc1c[nH]c2ccccc12)C(=O)N[C@@H](Cc1cnc[nH]1)C(=O)N[C@H](C(=O)N[C@@H](CO)C(=O)N[C@@H](Cc1ccccc1)C(=O)N[C@@H](CCCCN)C(=O)O)[C@@H](C)O)[C@@H](C)O (Palmitoyl-LTYAWHTSFK-OH) | 

Reference: ChEMBL document CHEMBL1148755, “Structural analogues of smoothened intracellular loops as potent inhibitors of Hedgehog pathway and cancer cell growth” (J Med Chem, 2007)
